Data set [1] deals with Mus musculus. The experiment in a line: Toxicity in carrageenan treated Albino mouse liver assessed as cholestasis at 100 mg/kg, po administered 1 hr before carrageenan challenge measured after 4 hrs by hematoxilen eosine staining. Format: organism-based. Details: dose 100 mg/kg, route oral. As to conditions: in vivo. The procedure, abridged:
(§1)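 Mice given oral doses suspended in 0.5% CMC (vehicle controls) for the carrageenan paw edema experiment. Animals sacrificed 4 h after the paw edema experiments. Liver, stomach and kidneys removed and fixed in 10% formalin, then sections scored microscopically for kidney edema and mononuclear cell infiltration, gastritis/ulceration, and liver fatty change, acute hepatitis/spotty necrosis and cholestasis.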

The subject of data set [2] is Mus musculus. The data set can be described thus: Antiinflammatory activity in Albino mouse assessed as inhibition of carrageenan-induced foot paw edema at 100 mg/kg, po administered 1 hr before carrageenan challenge measured after 2 hrs. Format: functional. The method, boiled down:
(§2)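 Fasted mice (water free) dosed orally with suspensions in 0.5% CMC; controls received vehicle only. Right hind paw thickness measured with a dial gauge 1 h after dosing, then carrageenan-induced edema re-measured 2 h later. Effect expressed as percent inhibition of edema versus control; mean of n = 6.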
(The carrageenan paw model is a standard test of acute inflammation.)

For data set [3], the system named is Mus musculus. The experiment in a line: Toxicity in carrageenan treated Albino mouse stomach assessed as gastric ulcer at 100 mg/kg, po administered 1 hr before carrageenan challenge measured after 4 hrs by hematoxilen eosine staining. More on the design: dose 100 mg/kg, route oral. Format: organism-based. To be noted: in vivo. The procedure, abridged: as §1

Data set [4] has as its system Mus musculus. The experiment in a line: Toxicity in carrageenan treated Albino mouse kidney assessed as […] mononuclear lymphocytes at 100 mg/kg, po administered 1 hr before carrageenan challenge measured after 4 hrs by hematoxilen eosine staining. More on the design: dose 100 mg/kg, route oral. It is filed as organism-based. As to conditions: in vivo. The procedure, abridged: as §1

Data set [5] relates to Mus musculus. The experiment in a line: Toxicity in carrageenan treated Albino mouse liver assessed as fatty change at 100 mg/kg, po administered 1 hr before carrageenan challenge measured after 4 hrs by hematoxilen eosine staining. It is filed as organism-based. Details: dose 100 mg/kg, route oral. As to conditions: in vivo. The method, boiled down:
as §1

Data set [6] deals with Mus musculus. The experiment in a line: Toxicity in carrageenan treated Albino mouse kidney assessed as edema at 100 mg/kg, po administered 1 hr before carrageenan challenge measured after 4 hrs by hematoxilen eosine staining. Format: organism-based. More on the design: dose 100 mg/kg, route oral. To be noted: in vivo. The method, boiled down: as §1
For data set [7], the system named is Mus musculus. The data set can be described thus: Antiinflammatory activity against carrageenan-induced inflammation in Albino mouse air ppouch model assessed as number of polymorphonuclear leukocytes infiltration at 100 mg/kg, po administered 1 hr before carrageenan challenge measured after 4 hrs by air pouch test. It is filed as functional. The procedure, abridged: (§3)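 Mice housed in groups of six, food withdrawn the day before with water free. Dosing by oral gavage in 0.5% CMC, with vehicle-only controls. Air pouch made by sc injection of 1 ml air over 3 days. On day 3, 1 ml of 10 mg/ml carrageenan (heat-sterilized, held at 37 °C) injected into the pouch, 1 h after dosing. Killed 4 h later; pouch lavaged with 3 ml PBS-heparin, spun 2000 rpm 15 min 4 °C, PMNL counted by Coulter Counter; n = 6.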

Data set [8] relates to Mus musculus. The data set can be described thus: Toxicity in carrageenan treated Albino mouse liver assessed as acute hepatitis at 100 mg/kg, po administered 1 hr before carrageenan challenge measured after 4 hrs by hematoxilen eosine staining. Format: organism-based. More on the design: dose 100 mg/kg, route oral. As to conditions: in vivo. The procedure, abridged: as §1

In data set [9] the test system is Mus musculus. The data set can be described thus: Toxicity in carrageenan treated Albino mouse liver assessed as cholestasis at 10 mg/kg, po administered 1 hr before carrageenan challenge measured after 4 hrs by hematoxilen eosine staining. It is filed as organism-based. Details: dose 10 mg/kg, route oral. To be noted: in vivo. The method, boiled down: as §1
In data set [10] the test system is Mus musculus. The data set can be described thus: Antiinflammatory activity in Albino mouse assessed as inhibition of carrageenan-induced foot paw edema at 10 mg/kg, po administered 1 hr before carrageenan challenge measured after 2 hrs. Format: functional. The method, boiled down: as §2
For data set [11], the system named is Mus musculus. The data set can be described thus: Antiinflammatory activity against carrageenan-induced inflammation in Albino mouse air ppouch model assessed as number of polymorphonuclear leukocytes infiltration at 10 mg/kg, po administered 1 hr before carrageenan challenge measured after 4 hrs by air pouch test. Format: functional. The procedure, abridged:
as §3

In data set [12] the test system is Mus musculus. The experiment in a line: Toxicity in carrageenan treated Albino mouse stomach assessed as gastric ulcer at 10 mg/kg, po administered 1 hr before carrageenan challenge measured after 4 hrs by hematoxilen eosine staining. Format: organism-based. Details: dose 10 mg/kg, route oral. To be noted: in vivo. The procedure, abridged: as §1
The species named for data set [13] is Mus musculus. The data set can be described thus: animal or person. As to conditions: Albino, po, read-out: INH.

SMILES strings stand for the structures. Active and inactive are the calls of the source. The calls are words filed in the database; no cut-off is given here.

Among the data in ChEMBL document CHEMBL1153368, “Benzophenone-N-ethyl piperidine ether analogues--synthesis and efficacy as anti-inflammatory agent” (Bioorg Med Chem Lett, 2009) are Activity, inhibition and inhibition in vivo values, retold here.

On to `Cc1ccc(C(=O)c2ccc(OCCN3CCCCC3)c(C)c2)cc1`, for which the Activity result in the data set on Mus musculus [1], in the data set with Mus musculus [3], in the data set on Mus musculus [4], in the data set on Mus musculus [5] and with Mus musculus [6] was “Non-toxic” throughout. For the same molecule, the inhibition result with Mus musculus [2] was “inactive”.
For `Cc1cc(C(=O)c2ccc(Br)cc2)ccc1OCCN1CCCCC1`, the Activity result in the data set with Mus musculus [1] was “Non-toxic”; in the data set with Mus musculus [3], “Non-toxic”; in the data set on Mus musculus [7], 31.75 ×10⁵ /cm'3; with Mus musculus [4], “Non-toxic”; with Mus musculus [5], “Non-toxic”; with Mus musculus [6], “Non-toxic”. In the data set with Mus musculus [8], the Activity result was “Non-toxic”. Further, in the data set on Mus musculus [2], the inhibition in vivo at 100 mg/kg came out at 67.5%.
Consider `Cc1cc(C(=O)c2cccc(Cl)c2)ccc1OCCN1CCCCC1`, for which the Activity entry was “Non-toxic” in the data set on Mus musculus [1], “Non-toxic” in the data set with Mus musculus [3], 56.26 ×10⁵ /cm'3 in the data set on Mus musculus [7] and “Non-toxic” in the data set on Mus musculus [6]. Moreover, the inhibition in vivo at 100 mg/kg in the data set with Mus musculus [2] came out at 51.4%.
Take `Cc1cc(C(=O)c2ccccc2C)ccc1OCCN1CCCCC1`: the inhibition in vivo at 100 mg/kg in the data set on Mus musculus [2] is 35.6%. Besides, the Activity entry in the data set with Mus musculus [3] is listed as “Non-toxic”; in the data set on Mus musculus [7] it was 69.51 ×10⁵ /cm'3; in the data set on Mus musculus [4], “Non-toxic”; with Mus musculus [6] it was “Non-toxic”.
Consider `CCCCC1C(=O)N(c2ccccc2)N(c2ccccc2)C1=O` [PHENYLBUTAZONE], for which, in the data set on Mus musculus [2], the inhibition in vivo at 100 mg/kg is 53.3%. Besides, the Activity in the data set with Mus musculus [7] stood at 53.28 ×10⁵ /cm'3.
For the molecule `COc1ccc(C(=O)c2ccc(OCCN3CCCCC3)c(C)c2)cc1`, the Activity entry in the data set on Mus musculus [1] is reported as “Non-toxic”; in the data set on Mus musculus [7], 56.26 ×10⁵ /cm'3; in the data set with Mus musculus [4], “Non-toxic”; in the data set on Mus musculus [5], “Non-toxic”; with Mus musculus [6], “Non-toxic”. The inhibition in vivo at 100 mg/kg in the data set with Mus musculus [2] came out at 51.4%.
For `COc1ccc2c(c1)c(CC(=O)O)c(C)n2C(=O)c1ccc(Cl)cc1` [INDOMETHACIN], the Activity result in the data set with Mus musculus [9] was “Non-toxic”; in the data set with Mus musculus [11], 68.81 ×10⁵ /cm'3; in the data set with Mus musculus [12] it was “Toxic”. Moreover, in the data set with Mus musculus [10], the inhibition in vivo at 10 mg/kg turned out to be 32.1%.
In the case of `Cc1cc(C(=O)c2ccc(F)cc2)ccc1OCCN1CCCCC1`, the Activity entry is “Non-toxic” in the data set on Mus musculus [1]; “Non-toxic” in the data set with Mus musculus [3]; 32.41 ×10⁵ /cm'3 in the data set with Mus musculus [7]; “Non-toxic” with Mus musculus [4]; “Non-toxic” in the data set with Mus musculus [5]; “Non-toxic” in the data set with Mus musculus [6]. Besides, the Activity entry with Mus musculus [8] was “Non-toxic”. In the data set with Mus musculus [2], the inhibition in vivo at 100 mg/kg stood at 60.6%.
With `Cc1cc(C(=O)c2ccccc2)ccc1OCCN1CCCCC1`, the inhibition in vivo at 100 mg/kg in the data set with Mus musculus [2] was determined as 22.4%. For the same molecule, the results for the Activity in the data set with Mus musculus [7], in the data set with Mus musculus [4] and with Mus musculus [6] were 95.25 ×10⁵ /cm'3, “Non-toxic” and “Non-toxic”, respectively.
Take `COc1ccc2cc([C@H](C)C(=O)O)ccc2c1` [NAPROXEN]: the inhibition in vivo at 30 mg/kg in the data set listed under Mus musculus [13] was 66.9%.
`Cc1cccc(C(=O)c2ccc(OCCN3CCCCC3)c(C)c2)c1`: the Activity entry is “Non-toxic” in the data set on Mus musculus [1], 104.76 ×10⁵ /cm'3 with Mus musculus [7], “Non-toxic” in the data set on Mus musculus [6] and “Non-toxic” in the data set with Mus musculus [8]. Further, the inhibition in vivo at 100 mg/kg with Mus musculus [2] turned out to be 15.4%.
In the case of `Cc1cc(C(=O)c2ccccc2Br)ccc1OCCN1CCCCC1`, the Activity result in the data set on Mus musculus [1] is “Non-toxic”; in the data set on Mus musculus [7], 56.25 ×10⁵ /cm'3; with Mus musculus [4], “Non-toxic”; with Mus musculus [5] it was “Non-toxic”; with Mus musculus [6], “Non-toxic”; with Mus musculus [8], “Non-toxic”. Also, the inhibition in vivo at 100 mg/kg in the data set on Mus musculus [2] is 51.4%.
With `Cc1cc(C(=O)c2ccc(Cl)cc2Cl)ccc1OCCN1CCCCC1`, the Activity entry is reported as “Non-toxic” with Mus musculus [1]; “Non-toxic” in the data set on Mus musculus [3]; 30.15 ×10⁵ /cm'3 in the data set on Mus musculus [7]; “Non-toxic” with Mus musculus [4]; “Non-toxic” in the data set on Mus musculus [5]; “Non-toxic” with Mus musculus [6]. Also, the inhibition in vivo at 100 mg/kg in the data set with Mus musculus [2] was found to be 68.7%.
